Records with an inconclusive call do not appear.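 The calls were made as follows, unless noted: active = growth inhibition above 25% in both replicates, a cutoff set 3 SD above the mean; inconclusive = above 25% in only one replicate; inactive = the rest.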
Experiments:
[1] = OD615 S. cerevisiae growth inhibition, permissive medium, pilot counter-assay, permissive growth control for S. cerevisiae lifespan shortening project (AID 705); settings: OD615, 24 h, at 10 µM, active compounds read high
Outline: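 assay system = Saccharomyces cerevisiae strain carrying genetically modified DeaD replicative-lifespan system | medium = SC raffinose/galactose permissive medium | dosing = 10 µM single dose, 0.25% DMSO | schedule = 24 h compound exposure at 30 °C after 4 h pre-growth | measured by = OD at 615 nm | read-out basis = growth inhibition from lowered OD615 after 24 h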

[2] = Restrictive medium S. cerevisiae growth inhibition, OD615, pilot screen of yeast lifespan reduction project, restrictive growth control (AID 706;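 active = growth inhibition above a set limit, 3 SD over mean compound inhibition, in both replicates, cut at about 43% in these data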;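 also: modified DeaD lifespan yeast strain shifted to restrictive glucose medium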); settings: OD615, 48 h, at 10 µM, active compounds read high
Outline: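 Buffer or medium: CSMM-D glucose medium. Material: genetically modified Saccharomyces cerevisiae, DeaD replicative lifespan assay strain. Times: 48 h compound exposure at 30 °C. Measured by: optical density at 615 nm.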

[3] = viability gain of MRP-1-high H69AR cells under doxorubicin, pilot screen, MRP-1 activator project, CellTiter-Glo, duplicate (AID 807;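 active = viability increase at or above a cutoff of the median across tested compounds plus 3 SD, cut at about 8.5% in these data, passing the limit was not always enough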;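 also: compound pretreatment 18-22 h then 72 h combined with doxorubicin; 0% = doxorubicin alone and 100% = vehicle without doxorubicin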); settings: H69AR viability with doxorubicin, CellTiter-Glo luminescence; at 10 µM; active compounds read high
[4] = growth suppression of beta-catenin knockout HCT116, pilot screen, human colon tumor cells (AID 823;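 active = cell viability at or below a set limit in both duplicate runs, the limit being the all-compound median minus 4 SD, cut at about 23% in these data, passing the limit was not always enough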;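 also: 0% = wells killed by 20 µM Hyamine and 100% = untreated DMSO cell wells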); settings: CellTiter-Glo, 60 h, at 10 µM, active compounds read low
[5] = growth suppression of PTEN-deleted HCT116, pilot screen, cell-based, HCT116 clonal line, CellTiter-Glo (AID 824;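 active = viability at or below 27.92% in each of two runs, the all-compound median minus 4 SD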;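 also: 0% = 20 µM Hyamine control and 100% = vehicle cell control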); settings: 60 h, at 10 µM, active compounds read low
[6] = inhibitors of the yeast RAM network, pilot screen, dse1pr::URA3 reporter, 5-FOA selection (AID 869;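 active = inhibition over a set limit, the all-compound mean plus 3 SD, in both replicate runs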;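 also: 0% = DMSO wells with no growth and 100% = 10 µM 1-NA-PP1 with full growth; RAM network block rescues cells from 5-FOA so hits raise OD615 growth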); settings: S. cerevisiae dse1pr::URA3 5-FOA growth, OD615, 2 d; at 10 µM; active compounds read high; strain carries analog-sensitive mutant Cbk1 kinase
[7] = RAM signaling pathway blockade in yeast – S. cerevisiae, Pdr1DBD-CYC8 efflux-inhibited sensitized strain, primary screen (AID 1298;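 active = RAM network inhibition above 8.4% in each of two replicates, 3 SD over the compound average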;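 also: 0% = DMSO untreated cells without growth and 100% = 10 µM 1-NA-PP1 full growth; higher means more yeast growth rescued from 5-FOA killing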); settings: S. cerevisiae cbk1-as DSE1-URA3 strain, 5-FOA growth OD615, 2 d; at 50 µM; active compounds read high

C=CCSc1nnc(-c2cc(Br)ccc2N)c(=O)[nH]1
inactive: growth inhibition [1] -14.6% | growth inhibition [2] -18% | viability increase [3] 0.99% | viability [4] 102% | viability [5] 96.5% | inhibition [6] 0.7% | RAM network inhibition [7] 2.42%

CCc1ccccc1N1CC23C=CC(O2)C(C(=O)OC)C3C1=O (configuration not stated)
inactive: growth inhibition [1] -17.5% | growth inhibition [2] -18.8% | viability increase [3] -0.91% | viability [4] 92.7% | viability [5] 99% | inhibition [6] 0.9% | RAM network inhibition [7] 5.27%

COc1cc(C2NC(=O)N(C)C3=C2C(=O)CCC3)cc(OC)c1OC (configuration not stated)
inactive: growth inhibition [1] -3.03% | growth inhibition [2] -17.1% | viability increase [3] -0.05% | viability [4] 104% | viability [5] 99% | inhibition [6] 2.73% | RAM network inhibition [7] 4.71%

CC(C)(C)NC(=O)CSc1nccn1Cc1ccccc1
inactive: growth inhibition [1] -11.7% | growth inhibition [2] -5.1% | viability increase [3] -1.52% | viability [4] 95.9% | viability [5] 93% | inhibition [6] 1.66% | RAM network inhibition [7] 4.82%

Cn1nc(-c2ccc(Cl)cc2)c2cc(C(=O)NC3CC3)sc21
inactive: growth inhibition [1] -7.08% | growth inhibition [2] -1.2% | viability increase [3] -6.68% | viability [4] 83.6% | viability [5] 84.2% | inhibition [6] 3.62% | RAM network inhibition [7] 3.94%

O=C1CCc2cc(S(=O)(=O)NC(Cc3ccccc3)C(=O)NC3CCCC3)ccc2N1 (configuration not stated)
inactive: growth inhibition [1] -11.3% | growth inhibition [2] -9.16% | viability increase [3] -0.35% | viability [4] 96.8% | viability [5] 98.8% | inhibition [6] 1.86% | RAM network inhibition [7] 0.41%

O=S(=O)(c1cc(Cl)ccc1Cl)N1CCN(Cc2ccc3c(c2)OCO3)CC1
inactive: growth inhibition [1] -18.5% | growth inhibition [2] -8.86% | viability increase [3] 0.21% | viability [4] 94.8% | viability [5] 83.7% | inhibition [6] 0.37% | RAM network inhibition [7] 2.23%

CN(CCO)c1ncnc2nc[nH]c12
inactive: growth inhibition [1] -10.4% | growth inhibition [2] -7.77% | viability increase [3] 0.3% | viability [4] 104% | viability [5] 93.2% | inhibition [6] 1.36% | RAM network inhibition [7] 1.71%

CCOC(=O)N1CCC(N2CC34C=CC(O3)C(C(=O)Nc3ccc(OCC)cc3)C4C2=O)CC1 (configuration not stated)
inactive: growth inhibition [1] 0.885% | growth inhibition [2] 0.91% | viability increase [3] 2.9% | viability [4] 108% | viability [5] 112% | inhibition [6] 0.595% | RAM network inhibition [7] 3.14%

O=C(Cn1cnc2c(nnn2-c2ccccc2)c1=O)N1CCC(Cc2ccccc2)CC1
inactive: growth inhibition [1] 7.29% | growth inhibition [2] 9.16% | viability increase [3] -1.56% | viability [4] 91.4% | viability [5] 85.3% | inhibition [6] 2.19% | RAM network inhibition [7] 7.33%

CCc1ncc(C(=O)c2ccc(OC)cc2)n1C
inactive: growth inhibition [1] 1.37% | growth inhibition [2] -0.315% | viability increase [3] 3.42% | viability [4] 105% | viability [5] 104% | inhibition [6] 0.225% | RAM network inhibition [7] 5.28%

O=C(OCCNc1ncc(C(F)(F)F)cc1Cl)c1ccc(S(=O)(=O)N2CCOCC2)cc1
inactive: growth inhibition [1] -5% | growth inhibition [2] -18.4% | viability increase [3] -2.03% | viability [4] 88.8% | viability [5] 97.9% | inhibition [6] 1.17% | RAM network inhibition [7] 9.46%

Cc1ccc2c(c1)c1cccc3c1n2CCN3CCC(N)=O
inactive: growth inhibition [1] 4.29% | growth inhibition [2] 6.53% | viability increase [3] 1.41% | viability [4] 87.4% | viability [5] 87.2% | inhibition [6] 3.32% | RAM network inhibition [7] 9.34%

C=CCOC(=O)C1=C(C)NC(=O)NC1c1ccc(OC(=O)c2ccco2)c(OC)c1 (configuration not stated)
inactive: growth inhibition [1] -6.37% | growth inhibition [2] -18.3% | viability increase [3] -0.16% | viability [4] 93.6% | viability [5] 96.4% | inhibition [6] 0.145% | RAM network inhibition [7] 2.71%

Fc1ccc(Cc2nnc(-c3cccs3)o2)cc1
inactive: growth inhibition [1] -20.1% | growth inhibition [2] -0.63% | viability increase [3] 0.11% | viability [4] 104% | viability [5] 97.8% | inhibition [6] 1.93% | RAM network inhibition [7] 12.2%

CC1CC(C)CN(CCCNC(=O)CNC(=O)Cn2ccc3ccccc3c2=O)C1 (configuration not stated)
inactive: growth inhibition [1] -3% | growth inhibition [2] -19.7% | viability increase [3] -0.78% | viability [4] 104% | viability [5] 98.9% | inhibition [6] 0.76% | RAM network inhibition [7] 2.22%

CCOC(=O)CC1C(=O)NCCN1C(=O)c1cc2c(=O)n3ccccc3nc2s1 (configuration not stated)
inactive: growth inhibition [1] -13.7% | growth inhibition [2] 0.575% | viability increase [3] 1.22% | viability [4] 95.3% | viability [5] 95.5% | inhibition [6] 1% | RAM network inhibition [7] 6.8%

COc1cc2c(cc1OC)C1=C(C#N)CN(C3CCCCC3)CN1CC2
inactive: growth inhibition [1] -11.3% | growth inhibition [2] 4.15% | viability increase [3] -3.47% | viability [4] 90% | viability [5] 81.1% | inhibition [6] 2.15% | RAM network inhibition [7] 3.92%

O=C(CC1SC(=Nc2ccccc2)N(CCCO)C1=O)Nc1ccc(Cl)cc1 (configuration not stated)
inactive: growth inhibition [1] -6.75% | growth inhibition [2] -7.97% | viability increase [3] -6.7% | viability [4] 48.1% | viability [5] 42.1% | inhibition [6] 0.52% | RAM network inhibition [7] 1.29%

Cn1c(=O)oc2cc(S(=O)(=O)Nc3ccc(Cl)cc3F)ccc21
inactive: growth inhibition [1] -9.48% | growth inhibition [2] -19.3% | viability increase [3] 2.12% | viability [4] 105% | viability [5] 92.7% | inhibition [6] 0.53% | RAM network inhibition [7] 9.07%

COC(=O)c1sccc1NC(=O)c1ccc(Br)o1
inactive: growth inhibition [1] 12.1% | growth inhibition [2] 11.3% | viability increase [3] -6.77% | viability [4] 78.5% | viability [5] 72.2% | inhibition [6] 2.2% | RAM network inhibition [7] 7.41%

C=CCOc1cccc(C2c3c(oc4ccccc4c3=O)C(=O)N2c2ccccn2)c1 (configuration not stated)
inactive: growth inhibition [1] -8.5% | growth inhibition [2] -8.1% | viability increase [3] -4.17% | viability [4] 79.7% | viability [5] 81.6% | inhibition [6] 2.12% | RAM network inhibition [7] 9.18%

CC(NC(=O)c1ccco1)C(c1cccs1)N1CCN(c2ccccc2)CC1 (configuration not stated)
inactive: growth inhibition [1] -5.64% | growth inhibition [2] -18.3% | viability increase [3] -1.36% | viability [4] 87.7% | viability [5] 81.2% | inhibition [6] 1.74% | RAM network inhibition [7] 5.06%

c1ccc(-n2ncc3c(NCc4cccnc4)ncnc32)cc1
inactive: growth inhibition [1] -9.01% | growth inhibition [2] 2.41% | viability increase [3] 3.3% | viability [4] 88.1% | viability [5] 83.6% | inhibition [6] 2.49% | RAM network inhibition [7] 0.31%

CC12CCC(C(=O)N3CCCc4ccccc43)(CC1=O)C2(C)C (configuration not stated)
inactive: growth inhibition [1] -15% | growth inhibition [2] -2.7% | viability increase [3] -0.39% | viability [4] 83.6% | viability [5] 87.6% | inhibition [6] 0.94% | RAM network inhibition [7] 0.93%

N#Cc1c(NC(=O)c2cc(C3CC3)on2)sc2c1CCC2
inactive: growth inhibition [1] -1.24% | growth inhibition [2] 5.11% | viability increase [3] -5.36% | viability [4] 38.9% | viability [5] 34.1% | inhibition [6] 3.44% | RAM network inhibition [7] -1.72%

Nc1ccc(-c2nc3ccc(N)cc3o2)cc1
inactive: growth inhibition [1] 0.07% | growth inhibition [2] 7.21% | viability increase [3] -1.18% | viability [4] 100% | viability [5] 86.8% | inhibition [6] 3.98% | RAM network inhibition [7] 6.51%

COc1ccc(NC(=O)N(CCC(C)C)C(C)c2ccccn2)c(OC)c1 (configuration not stated)
inactive: growth inhibition [1] -5% | growth inhibition [2] 7.73% | viability increase [3] -3.52% | viability [4] 79.2% | viability [5] 85.6% | inhibition [6] 1.11% | RAM network inhibition [7] 3.79%

CCCCN1C(=O)/C(=C2\SC(N3CCCCC3)=NC2=O)c2ccccc21
inactive: growth inhibition [1] -4.39% | growth inhibition [2] 14.6% | viability increase [3] -2.31% | viability [4] 48.4% | viability [5] 45.8% | inhibition [6] 1.53% | RAM network inhibition [7] 3.38%

COc1ccc(S(=O)(=O)Cc2ccc(C(=O)NC(C)C)o2)cc1
inactive: growth inhibition [1] -1.35% | growth inhibition [2] 0.215% | viability increase [3] 1.22% | viability [4] 108% | viability [5] 99.6% | inhibition [6] -0.2% | RAM network inhibition [7] 1.2%

Nc1nc2n(n1)C(c1ccccc1)CC(c1ccc(F)cc1)N2 (configuration not stated)
inactive: growth inhibition [1] -2.32% | growth inhibition [2] 16.9% | viability increase [3] -0.53% | viability [4] 97.9% | viability [5] 98.2% | inhibition [6] 0.145% | RAM network inhibition [7] 0.84%

O=C(C1CCCN(S(=O)(=O)c2ccccc2)C1)N1CCCCCC1 (configuration not stated)
inactive: growth inhibition [1] -1.18% | growth inhibition [2] 0% | viability increase [3] -1.36% | viability [4] 79.6% | viability [5] 94.3% | inhibition [6] 1.79% | RAM network inhibition [7] 4.15%

Cc1cc(C)nc(NS(=O)(=O)c2ccc(NC(=O)CCCN3C(=O)c4ccccc4C3=O)cc2)n1
inactive: growth inhibition [1] -7.67% | growth inhibition [2] -0.225% | viability increase [3] -1% | viability [4] 99.6% | viability [5] 100% | inhibition [6] 0.735% | RAM network inhibition [7] 3.72%

Cc1ccc(OCCn2c(C)c(/C=N/n3cnnc3)c3ccccc32)cc1
inactive: growth inhibition [1] 8.46% | growth inhibition [2] 22.9% | viability increase [3] -6.55% | viability [4] 81.5% | viability [5] 76% | inhibition [6] 0.8% | RAM network inhibition [7] 1.89%

CCOC(=O)CN1c2ccccc2NC(=O)CC1C (configuration not stated)
inactive: growth inhibition [1] -5.11% | growth inhibition [2] -4.52% | viability increase [3] -4.06% | viability [4] 101% | viability [5] 98.9% | inhibition [6] 0.895% | RAM network inhibition [7] -0.43%

CCOc1ccc(NC2CCN(C(C)=O)CC2)cc1
inactive: growth inhibition [1] -12.8% | growth inhibition [2] -7.46% | viability increase [3] 0.27% | viability [4] 95.2% | viability [5] 97% | inhibition [6] 0.625% | RAM network inhibition [7] 6.44%
